Test results published in ChEMBL document CHEMBL4351001, “2-Aminoimidazole-based antagonists of the 5-HT6 receptor - A new concept in aminergic GPCR ligand design” (Eur J Med Chem, 2019).
Activity calls are given as the source filed them. The calls are words filed in the database; no cut-off is given here.

Experiments:
Rattus norvegicus [1] = assay: Reversal of scopolamine induced cognitive impairment impairment in Sprague-Dawley rat at 1 mg/kg, po pre treated for 2 hrs followed by scopolamine addition further treated for 30 mins and measured after 1 hr by novel object recognition test; format: functional, organism-based
Summary of the method: (§1)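 Male Sprague–Dawley rats (~250 g); open-field habituation 5 min 24 h before test. Compounds p.o. 120 min and scopolamine 1.25 mg/kg i.p. 30 min before 3-min familiarization trial; 3-min recognition trial 1 h later. Exploration video-tracked; discrimination index computed; one-way ANOVA with Newman–Keuls; n = 9–10 per group; mean ± SEM.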

in vitro = conditions: rat, microsomes
[2] = target: Histamine H1 receptor (Homo sapiens) (UniProt P35367); assay: Antagonist activity at human recombinant H1 histamine receptor at 10^-5 M relative to control; design: scale not given: the % may be the effect or the level left
[3] = target: T1, Muscarinic acetylcholine receptor M1 (Homo sapiens) (UniProt P11229); assay: Displacement of [3H] pirenzepine from human recombinant muscarinic M1 receptor at 10^-6 M measured after 60 mins by scintillation counter method relative to control
T1 sequence (whole entry): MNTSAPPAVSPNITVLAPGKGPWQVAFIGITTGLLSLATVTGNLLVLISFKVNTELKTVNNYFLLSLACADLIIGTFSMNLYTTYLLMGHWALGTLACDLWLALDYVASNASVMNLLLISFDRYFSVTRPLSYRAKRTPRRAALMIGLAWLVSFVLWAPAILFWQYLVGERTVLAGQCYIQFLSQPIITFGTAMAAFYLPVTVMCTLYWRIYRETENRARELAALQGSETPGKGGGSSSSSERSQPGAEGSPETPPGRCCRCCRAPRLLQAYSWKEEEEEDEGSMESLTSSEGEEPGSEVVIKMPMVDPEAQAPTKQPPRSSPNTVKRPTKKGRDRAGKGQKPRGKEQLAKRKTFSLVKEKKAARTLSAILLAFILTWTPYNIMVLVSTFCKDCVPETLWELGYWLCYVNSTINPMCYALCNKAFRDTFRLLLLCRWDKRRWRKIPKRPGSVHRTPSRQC

HepG2 = assay: Cytotoxicity against human HepG2 cells assessed as cell membrane damage measured after 24 hrs by Toxilight assay; format: cell-based; conditions: HepG2, 24 h
Summary of the method: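 HepG2 cells seeded at 2x10^4 per well in DMEM with 10% FBS, grown 24 h (37°C, 5% CO2), then exposed 24 h to 1, 10, 50 and 100 μM compound. Viability read with PrestoBlue (fluorescence); membrane damage by ToxiLight (luminescence).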

Rattus norvegicus [4] = assay: Reversal of scopolamine induced cognitive impairment in Sprague-Dawley rat assessed increase in discrimination index at 0.3 mg/kg, po cotreated with 0.3 mg/kg of donepezil pre treated for 2 hrs followed by scopolamine addition further treated for 30 mins and measured after 1 hr by novel object recognition test; format: functional, organism-based; summary of the method: as §1
[5] = target: T2, Alpha-1A adrenergic receptor (Rattus norvegicus) (UniProt P43140); assay: Displacement of [3H] prazosin from rat alpha 1A adrenergic receptor at 10^-6 M measured after 60 mins by scintillation counter method relative to control
T2 sequence (whole entry): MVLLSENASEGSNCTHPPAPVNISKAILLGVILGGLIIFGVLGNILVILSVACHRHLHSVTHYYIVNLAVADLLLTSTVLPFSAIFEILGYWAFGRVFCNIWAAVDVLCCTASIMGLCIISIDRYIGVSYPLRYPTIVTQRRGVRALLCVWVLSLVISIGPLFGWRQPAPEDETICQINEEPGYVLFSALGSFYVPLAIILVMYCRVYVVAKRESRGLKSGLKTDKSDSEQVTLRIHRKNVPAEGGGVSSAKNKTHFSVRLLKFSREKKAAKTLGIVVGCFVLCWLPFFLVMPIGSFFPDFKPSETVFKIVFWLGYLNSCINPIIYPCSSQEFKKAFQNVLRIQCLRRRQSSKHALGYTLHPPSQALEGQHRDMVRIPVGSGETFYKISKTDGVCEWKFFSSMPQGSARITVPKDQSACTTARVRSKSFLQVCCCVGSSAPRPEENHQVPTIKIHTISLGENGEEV

[6] = target: Histamine H1 receptor (Homo sapiens) (UniProt P35367); assay: Agonist activity at human recombinant H1 histamine receptor at 10^-5 M relative to control
[7] = target: T3, 5-hydroxytryptamine receptor 2C (Homo sapiens) (UniProt P28335); assay: Antagonist activity at human 5HT2C serotonin receptor at 10^-5 M relative to control; design: scale not given: the % may be the effect or the level left
T3 sequence (whole entry): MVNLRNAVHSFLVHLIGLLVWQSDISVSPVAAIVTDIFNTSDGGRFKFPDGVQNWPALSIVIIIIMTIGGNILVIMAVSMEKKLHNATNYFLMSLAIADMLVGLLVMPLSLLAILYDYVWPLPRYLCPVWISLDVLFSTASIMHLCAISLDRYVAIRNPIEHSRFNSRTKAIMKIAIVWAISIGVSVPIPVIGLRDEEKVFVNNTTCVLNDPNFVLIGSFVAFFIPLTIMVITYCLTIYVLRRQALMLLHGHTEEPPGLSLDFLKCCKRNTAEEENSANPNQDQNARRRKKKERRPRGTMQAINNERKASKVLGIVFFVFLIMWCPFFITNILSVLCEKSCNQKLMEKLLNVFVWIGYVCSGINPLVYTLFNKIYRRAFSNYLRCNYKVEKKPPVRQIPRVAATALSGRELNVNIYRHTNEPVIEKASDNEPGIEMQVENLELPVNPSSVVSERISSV

Cytochrome P450 2D6 = Cytochrome P450 2D6 (Homo sapiens, UniProt P10635); assay: Inhibition of human recombinant CYP2D6 expressed in Escherichia coli at 6.4 uM using luciferin ME-EGE as substrate preincubated for 5 mins followed by NADPH addition measured after 45 mins by P450-Glo luminescence assay; format: ADME; conditions: recombinant enzyme, 0.75 h
Summary of the method: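 P450-Glo luminescent assays: enzyme, proluciferin and compound (final 0.01–25 μM) preincubated 5 min, reaction started with NADPH regeneration system; incubated at room temperature 30 min (CYP3A4) or 45 min (CYP2D6).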

[8] = target: T4, 5-hydroxytryptamine receptor 1A (Homo sapiens, UniProt P08908); assay: Displacement of [3H]-8-OH-DPAT from human 5HT1A receptor expressed in HEK293 cells incubated for 1 hr by liquid scintillation counter method; format: cell-based; conditions: read-out: Ki
T4 sequence (P08908 whole entry): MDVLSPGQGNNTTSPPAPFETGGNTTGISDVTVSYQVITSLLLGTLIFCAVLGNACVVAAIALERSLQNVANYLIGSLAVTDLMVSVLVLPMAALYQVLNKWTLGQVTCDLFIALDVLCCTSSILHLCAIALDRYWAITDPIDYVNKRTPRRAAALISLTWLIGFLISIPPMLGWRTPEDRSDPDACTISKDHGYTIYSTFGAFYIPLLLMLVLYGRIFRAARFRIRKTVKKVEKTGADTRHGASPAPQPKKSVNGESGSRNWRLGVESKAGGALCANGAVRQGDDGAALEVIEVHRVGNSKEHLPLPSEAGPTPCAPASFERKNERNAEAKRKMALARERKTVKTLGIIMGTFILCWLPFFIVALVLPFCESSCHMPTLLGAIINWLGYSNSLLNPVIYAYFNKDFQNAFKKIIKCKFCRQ
Summary of the method: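 HEK293 cells stably expressing human 5-HT1AR; membranes in 50 mM Tris–HCl, 0.1 mM EDTA, 4 mM MgCl2, 10 μM pargyline, 0.1% ascorbate; incubated 1 h at room temperature, then filtered. Nonspecific binding defined with 10 μM 5-HT.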

Chain of Histamine H1 receptor (Homo sapiens) (P35367 whole entry): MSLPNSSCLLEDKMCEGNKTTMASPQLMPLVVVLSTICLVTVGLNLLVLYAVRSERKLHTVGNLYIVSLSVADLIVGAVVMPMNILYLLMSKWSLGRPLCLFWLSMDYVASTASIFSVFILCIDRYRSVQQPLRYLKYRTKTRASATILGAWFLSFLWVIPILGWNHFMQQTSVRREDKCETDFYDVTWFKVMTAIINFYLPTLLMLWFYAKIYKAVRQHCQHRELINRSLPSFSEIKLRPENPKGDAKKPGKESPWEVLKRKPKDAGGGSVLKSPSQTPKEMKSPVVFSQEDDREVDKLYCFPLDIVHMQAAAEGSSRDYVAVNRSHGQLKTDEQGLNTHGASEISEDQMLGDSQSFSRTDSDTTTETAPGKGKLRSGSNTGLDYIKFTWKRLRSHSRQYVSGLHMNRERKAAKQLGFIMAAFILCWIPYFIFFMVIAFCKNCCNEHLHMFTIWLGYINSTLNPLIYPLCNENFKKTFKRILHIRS
Chain of Cytochrome P450 2D6 (P10635 whole entry): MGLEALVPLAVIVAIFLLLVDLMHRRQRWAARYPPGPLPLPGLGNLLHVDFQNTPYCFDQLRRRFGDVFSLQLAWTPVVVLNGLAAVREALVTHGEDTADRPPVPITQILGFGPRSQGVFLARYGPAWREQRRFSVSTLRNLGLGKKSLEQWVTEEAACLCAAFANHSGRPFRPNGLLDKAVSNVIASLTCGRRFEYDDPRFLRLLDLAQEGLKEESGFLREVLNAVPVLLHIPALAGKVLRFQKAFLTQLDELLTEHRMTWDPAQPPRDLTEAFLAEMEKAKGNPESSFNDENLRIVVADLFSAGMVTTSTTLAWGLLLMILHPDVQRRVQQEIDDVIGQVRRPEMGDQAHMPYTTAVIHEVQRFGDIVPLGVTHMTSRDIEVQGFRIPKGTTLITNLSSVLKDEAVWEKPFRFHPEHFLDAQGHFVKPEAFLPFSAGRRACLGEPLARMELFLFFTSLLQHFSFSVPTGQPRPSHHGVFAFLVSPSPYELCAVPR

In the case of Cc1nc(N)[nH]c1-c1cn(S(=O)(=O)c2cccc3ccccc23)c2ccccc12.Cl, the Activity (Rattus norvegicus [1]) is reported as “Active”, the half-life (in vitro) is reported as 23 min and the Activity [2] is reported as 25.7%. The inhibition [3] was -0.3%, the IC50 (HepG2) was 18.4 µM and the Activity (Rattus norvegicus [4]) was “Active”. It also gave an inhibition [5] of 10.7%, an Activity [6] of -1.3% and an Activity [7] of 50.3%. For the same molecule, the “inhibition (INH)” value (Cytochrome P450 2D6) was “Active” and the Ki [8] was over 10 µM.
